# Test results published in ChEMBL document CHEMBL1268928, “Design and synthesis of novel pyrimidine hydroxamic acid inhibitors of histone deacetylases” (Bioorg Med Chem Lett, 2010).
# pIC50: −log10 of the molar value.
# Tests used:
# U-937 = test: cells; type: functional; conditions: Homo sapiens, U-937, 72 h
# Histone deacetylase = test: Inhibition of HDAC in human HeLa cell nuclear extracts by fluorimetric assay; type: protein assay
# HuT78 = test: cells; type: functional; conditions: Homo sapiens, HuT78, 72 h
# HCT-116 [1] = test: cells; type: functional; conditions: Homo sapiens, HCT-116, 72 h
# HeLa = test: cells; type: functional; conditions: Homo sapiens, 72 h
# Spleen [2] = test: Drug level in spleen of human HCT116 cells xenografted in CrTac:NCr-Fox1 (nu) athymic mouse at 50 mg/kg, po qd for 16 days measured after 1 hr; type: ADME, organism-based, HCT-116; parameters: dose 50 mg/kg, route oral; conditions: in vivo
# Procedure, shortened: (§1)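 Tissue levels measured in female athymic mice bearing bilateral HCT116 xenografts after oral 50 mg/kg once daily for 16 days. Sampled at 0.5, 1 and 4 h post dose. Plasma is reported in nM; tumour and spleen in nmol/kg. The 1 h values are the mean of three samples; 0.5 and 4 h values are means of two.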
# [3] = Cmax in CD1 mouse spleen at 3 mg/kg, po or 1 mg/kg, iv; type: ADME, organism-based
# Procedure, shortened: (§2)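 Cassette PK study in CD1 mice, dosed 3 mg/kg po and 1 mg/kg iv. Cmax was measured in plasma and spleen, and oral bioavailability F was derived.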
# Cytochrome P450 2D6 = Cytochrome P450 2D6 (Homo sapiens, UniProt P10635); test: Inhibition of CYP2D6 at 50 uM; type: ADME
# Cytochrome P450 2D6, sequence (P10635 whole entry): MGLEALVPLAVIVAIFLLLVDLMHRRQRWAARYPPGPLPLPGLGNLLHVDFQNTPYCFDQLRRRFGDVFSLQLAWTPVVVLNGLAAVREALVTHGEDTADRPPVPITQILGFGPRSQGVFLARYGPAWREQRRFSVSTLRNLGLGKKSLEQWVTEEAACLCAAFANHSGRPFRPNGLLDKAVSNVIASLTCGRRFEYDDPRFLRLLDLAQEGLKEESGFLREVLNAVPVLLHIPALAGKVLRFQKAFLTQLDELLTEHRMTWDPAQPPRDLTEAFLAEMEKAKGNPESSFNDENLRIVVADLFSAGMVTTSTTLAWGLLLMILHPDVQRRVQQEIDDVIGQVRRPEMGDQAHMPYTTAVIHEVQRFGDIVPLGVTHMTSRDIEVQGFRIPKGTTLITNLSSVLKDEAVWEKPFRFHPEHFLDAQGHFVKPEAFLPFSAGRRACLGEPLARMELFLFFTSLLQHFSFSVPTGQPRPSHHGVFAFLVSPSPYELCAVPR
# [4] = Permeability from basolateral to apical side in human Caco-2 cells; type: ADME, cell-based; conditions: read-out: permeability
# [5] = Drug level in plasma of human HCT116 cells xenografted in CrTac:NCr-Fox1 (nu) athymic mouse at 50 mg/kg, po qd for 16 days measured after 1 hr; type: ADME, organism-based, HCT-116; parameters: dose 50 mg/kg, route oral; conditions: read-out: Drug uptake
# Procedure, shortened: as §1
# Mus musculus [6] = test: Inhibition of HDAC in human HCT116 cells xenografted CrTac:NCr-Fox1 (nu) athymic mouse assessed as increase in histone H3 acetylation at 50 mg/kg, po qd for 16 days measured 4 hrs post dose by Western blot relative to untreated control; type: functional, HCT-116
# Procedure, shortened: (§3)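 Female athymic nude mice bearing established bilateral HCT116 colon carcinoma xenografts (n = 14), dosed orally once daily for 16 days at 50 mg/kg. Tumour tissue taken after the final dose; histone H3 acetylation by Western blot with anti-acetylated H3 antibody. Band intensity by densitometry, normalised to GAPDH, and expressed as % of DMSO controls. One animal per value, n = 1–3.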
# [7] = Drug level in tumor of human HCT116 cells xenografted in CrTac:NCr-Fox1 (nu) athymic mouse at 50 mg/kg, po qd for 16 days measured after 1 hr; type: ADME, organism-based, Neoplasm, HCT-116; parameters: dose 50 mg/kg, route oral; conditions: in vivo
# Procedure, shortened: as §1
# Cytochrome P450 1A2 = molecular target: T1, Cytochrome P450 1A2 (Homo sapiens, UniProt P05177); test: Inhibition of CYP1A2 at 50 uM; type: ADME
# T1 sequence (P05177 whole entry): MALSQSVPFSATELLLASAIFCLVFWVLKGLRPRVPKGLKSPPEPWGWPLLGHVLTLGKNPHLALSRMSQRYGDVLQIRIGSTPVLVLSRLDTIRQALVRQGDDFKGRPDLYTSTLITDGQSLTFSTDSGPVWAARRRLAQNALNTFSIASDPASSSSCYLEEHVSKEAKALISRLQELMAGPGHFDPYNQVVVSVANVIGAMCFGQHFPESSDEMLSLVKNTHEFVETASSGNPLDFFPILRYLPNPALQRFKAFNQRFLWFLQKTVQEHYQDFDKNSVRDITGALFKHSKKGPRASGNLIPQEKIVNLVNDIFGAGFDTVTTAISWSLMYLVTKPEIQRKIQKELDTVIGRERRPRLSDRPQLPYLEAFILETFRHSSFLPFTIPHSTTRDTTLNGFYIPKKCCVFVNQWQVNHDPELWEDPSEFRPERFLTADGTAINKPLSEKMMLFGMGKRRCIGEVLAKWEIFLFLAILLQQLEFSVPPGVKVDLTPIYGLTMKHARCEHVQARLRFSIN
# Mus musculus [8] = test: Inhibition of HDAC in tumor tissue of human HCT116 cells xenografted CrTac:NCr-Fox1 (nu) athymic mouse assessed as increase in histone H3 acetylation at 50 mg/kg, po qd for 16 days measured 1 hr post dose by Western blot relative to untreated control; type: functional, HCT-116
# Procedure, shortened: as §3
# Cytochrome P450 3A4 = Cytochrome P450 3A4 (Homo sapiens, UniProt P08684); test: Inhibition of CYP3A4 at 50 uM; type: ADME
# Cytochrome P450 3A4, sequence (P08684 whole entry): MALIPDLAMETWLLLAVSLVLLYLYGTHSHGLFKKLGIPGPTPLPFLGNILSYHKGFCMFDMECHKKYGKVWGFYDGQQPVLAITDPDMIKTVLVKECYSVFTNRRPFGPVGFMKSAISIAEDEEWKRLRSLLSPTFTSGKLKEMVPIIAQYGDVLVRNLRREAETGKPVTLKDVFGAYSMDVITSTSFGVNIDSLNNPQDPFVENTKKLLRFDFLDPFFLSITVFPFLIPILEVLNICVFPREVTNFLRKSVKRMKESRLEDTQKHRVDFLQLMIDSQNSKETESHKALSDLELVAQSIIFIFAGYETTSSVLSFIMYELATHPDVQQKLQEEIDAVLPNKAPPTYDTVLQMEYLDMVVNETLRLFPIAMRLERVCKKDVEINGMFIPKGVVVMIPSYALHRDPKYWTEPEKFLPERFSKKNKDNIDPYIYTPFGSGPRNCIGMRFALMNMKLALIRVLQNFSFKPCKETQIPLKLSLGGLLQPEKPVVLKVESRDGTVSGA
# Cytochrome P450 2C19 = Cytochrome P450 2C19 (Homo sapiens, UniProt P33261); test: Inhibition of CYP2C19 at 50 uM; type: ADME
# Cytochrome P450 2C19, sequence (P33261 whole entry): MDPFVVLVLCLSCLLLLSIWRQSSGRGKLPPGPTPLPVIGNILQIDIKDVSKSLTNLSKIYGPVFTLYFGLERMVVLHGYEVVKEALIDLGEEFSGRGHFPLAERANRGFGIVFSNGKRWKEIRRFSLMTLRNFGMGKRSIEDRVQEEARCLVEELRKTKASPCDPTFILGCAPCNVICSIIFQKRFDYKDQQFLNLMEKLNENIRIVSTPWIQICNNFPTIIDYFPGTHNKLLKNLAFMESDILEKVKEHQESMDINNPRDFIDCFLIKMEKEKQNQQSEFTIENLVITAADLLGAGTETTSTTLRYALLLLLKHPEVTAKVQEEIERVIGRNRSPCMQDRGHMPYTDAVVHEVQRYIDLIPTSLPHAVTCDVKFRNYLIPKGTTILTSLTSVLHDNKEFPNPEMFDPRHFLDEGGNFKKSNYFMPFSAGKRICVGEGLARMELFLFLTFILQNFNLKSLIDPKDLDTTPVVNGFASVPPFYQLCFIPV
# [9] = Drug level in tumor of human HCT116 cells xenografted in CrTac:NCr-Fox1 (nu) athymic mouse at 50 mg/kg, po qd for 16 days measured after 0.5 hrs; type: ADME, organism-based, Neoplasm, HCT-116; parameters: dose 50 mg/kg, route oral; conditions: in vivo
# Procedure, shortened: as §1
# [10] = Apparent permeability of the compound by PAMPA assay; type: ADME
# [11] = Cmax in CD1 mouse plasma at 3 mg/kg, po or 1 mg/kg, iv; type: ADME, organism-based
# Procedure, shortened: as §2
# Spleen [12] = test: Drug level in spleen of human HCT116 cells xenografted in CrTac:NCr-Fox1 (nu) athymic mouse at 50 mg/kg, po qd for 16 days measured after 0.5 hrs; type: ADME, organism-based, HCT-116; parameters: dose 50 mg/kg, route oral; conditions: in vivo
# Procedure, shortened: as §1
# [13] = Metabolic stability in human liver microsomes at 10 uM after 30 mins; type: ADME, Microsome; conditions: read-out: Stability
# Procedure, shortened: (§4)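 Compound at 10 µM incubated with human or mouse liver microsomes. Read-out is the percentage of parent remaining after 30 min.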
# [14] = molecular target: Voltage-gated inwardly rectifying potassium channel KCNH2 (Homo sapiens, UniProt Q12809); test: Inhibition of human ERG channel
# Voltage-gated inwardly rectifying potassium channel KCNH2, sequence (Q12809 whole entry): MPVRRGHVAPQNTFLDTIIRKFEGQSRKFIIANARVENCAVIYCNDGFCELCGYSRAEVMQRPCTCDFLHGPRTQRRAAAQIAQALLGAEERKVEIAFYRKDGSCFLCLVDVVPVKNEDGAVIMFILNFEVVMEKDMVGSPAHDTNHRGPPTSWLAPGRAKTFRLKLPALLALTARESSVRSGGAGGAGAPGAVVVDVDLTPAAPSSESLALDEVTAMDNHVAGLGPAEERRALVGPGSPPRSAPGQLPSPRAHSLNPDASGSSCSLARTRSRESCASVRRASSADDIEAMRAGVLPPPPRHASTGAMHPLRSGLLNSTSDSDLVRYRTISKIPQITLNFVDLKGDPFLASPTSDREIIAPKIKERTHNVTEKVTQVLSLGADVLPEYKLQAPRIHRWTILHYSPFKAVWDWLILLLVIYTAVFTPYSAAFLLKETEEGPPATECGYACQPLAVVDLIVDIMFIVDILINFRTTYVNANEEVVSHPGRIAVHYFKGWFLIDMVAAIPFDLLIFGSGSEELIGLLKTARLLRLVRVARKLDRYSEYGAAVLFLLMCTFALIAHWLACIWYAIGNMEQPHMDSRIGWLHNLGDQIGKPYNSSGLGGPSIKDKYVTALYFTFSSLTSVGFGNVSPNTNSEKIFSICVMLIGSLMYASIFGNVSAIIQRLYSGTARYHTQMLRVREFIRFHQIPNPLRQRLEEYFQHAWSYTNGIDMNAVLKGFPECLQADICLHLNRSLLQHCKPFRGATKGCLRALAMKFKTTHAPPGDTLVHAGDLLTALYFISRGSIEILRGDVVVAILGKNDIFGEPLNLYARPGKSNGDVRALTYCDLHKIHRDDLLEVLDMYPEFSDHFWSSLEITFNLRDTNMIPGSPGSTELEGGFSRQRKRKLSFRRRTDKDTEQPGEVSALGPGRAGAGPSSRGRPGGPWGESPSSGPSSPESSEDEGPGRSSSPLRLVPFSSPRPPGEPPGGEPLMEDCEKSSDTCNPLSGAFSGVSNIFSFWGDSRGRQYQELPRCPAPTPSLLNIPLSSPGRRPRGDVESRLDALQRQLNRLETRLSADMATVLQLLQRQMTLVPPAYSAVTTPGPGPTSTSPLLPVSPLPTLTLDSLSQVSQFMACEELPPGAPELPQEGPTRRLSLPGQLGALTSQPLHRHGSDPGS
# [15] = Metabolic stability in mouse liver microsomes at 10 uM after 30 mins; type: ADME, Microsome; conditions: read-out: Stability
# Procedure, shortened: as §4
# HCT-116 [16] = test: Antitumor activity against human HCT116 cells xenografted in CrTac:NCr-Fox1 (nu) athymic mouse assessed as tumor weight at 50 mg/kg, po qd for 16 days relative to untreated control; type: functional
# Procedure, shortened: (§5)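 Female athymic mice (n = 14) bearing established bilateral HCT116 colon carcinoma xenografts; oral dosing once daily for 16 days at 50 mg/kg. Read-outs are final tumour weight and mean tumour volume, each relative to control. Body weight was monitored.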
# Cytochrome P450 2A6 = molecular target: T2, Cytochrome P450 2A6 (Homo sapiens, UniProt P11509); test: Inhibition of CYP2A6 at 50 uM; type: ADME
# T2 sequence (P11509 whole entry): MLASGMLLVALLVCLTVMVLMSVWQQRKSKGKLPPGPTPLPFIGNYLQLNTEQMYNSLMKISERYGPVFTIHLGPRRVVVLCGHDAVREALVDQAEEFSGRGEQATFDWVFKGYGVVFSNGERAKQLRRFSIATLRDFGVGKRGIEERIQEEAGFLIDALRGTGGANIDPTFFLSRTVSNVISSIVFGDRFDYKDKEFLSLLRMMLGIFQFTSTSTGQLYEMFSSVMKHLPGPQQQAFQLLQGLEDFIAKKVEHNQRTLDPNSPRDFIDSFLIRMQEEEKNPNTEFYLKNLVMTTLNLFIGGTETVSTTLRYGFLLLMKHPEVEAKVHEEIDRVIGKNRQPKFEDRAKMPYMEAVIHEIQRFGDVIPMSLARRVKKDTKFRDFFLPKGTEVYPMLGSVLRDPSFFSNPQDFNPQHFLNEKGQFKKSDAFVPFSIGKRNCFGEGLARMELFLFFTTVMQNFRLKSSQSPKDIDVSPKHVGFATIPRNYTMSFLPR
# Spleen [17] = test: Drug level in spleen of human HCT116 cells xenografted in CrTac:NCr-Fox1 (nu) athymic mouse at 50 mg/kg, po qd for 16 days measured after 4 hrs; type: ADME, organism-based, HCT-116; parameters: dose 50 mg/kg, route oral; conditions: in vivo
# Procedure, shortened: as §1
# [18] = Oral bioavailability in CD1 mouse at 3 mg/kg; type: ADME, organism-based; conditions: in vivo
# Procedure, shortened: as §2
# [19] = Drug level in plasma of human HCT116 cells xenografted in CrTac:NCr-Fox1 (nu) athymic mouse at 50 mg/kg, po qd for 16 days measured after 4 hrs; type: ADME, organism-based, HCT-116; parameters: dose 50 mg/kg, route oral; conditions: read-out: Drug uptake
# Procedure, shortened: as §1
# HCT-116 [20] = test: Antitumor activity against human HCT116 cells xenografted in CrTac:NCr-Fox1 (nu) athymic mouse assessed as tumor volume at 50 mg/kg, po qd for 16 days relative to untreated control; type: functional
# Procedure, shortened: as §5
# Cytochrome P450 2C8 = molecular target: T3, Cytochrome P450 2C8 (Homo sapiens, UniProt P10632); test: Inhibition of CYP2C8 at 50 uM; type: ADME
# T3 sequence (P10632 whole entry): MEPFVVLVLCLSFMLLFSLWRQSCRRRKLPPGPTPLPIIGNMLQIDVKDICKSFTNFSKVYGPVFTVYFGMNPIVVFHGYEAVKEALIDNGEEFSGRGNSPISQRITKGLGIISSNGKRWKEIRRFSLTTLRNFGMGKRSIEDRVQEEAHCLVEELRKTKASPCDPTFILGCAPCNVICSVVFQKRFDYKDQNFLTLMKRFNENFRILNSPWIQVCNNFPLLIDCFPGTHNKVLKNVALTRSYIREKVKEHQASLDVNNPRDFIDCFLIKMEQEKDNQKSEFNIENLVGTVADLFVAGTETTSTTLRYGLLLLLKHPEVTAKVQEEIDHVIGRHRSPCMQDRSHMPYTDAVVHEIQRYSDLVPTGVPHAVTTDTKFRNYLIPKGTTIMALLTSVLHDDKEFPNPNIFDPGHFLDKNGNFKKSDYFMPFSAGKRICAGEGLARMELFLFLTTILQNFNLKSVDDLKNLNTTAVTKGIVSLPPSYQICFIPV
# [21] = Drug level in tumor of human HCT116 cells xenografted in CrTac:NCr-Fox1 (nu) athymic mouse at 50 mg/kg, po qd for 16 days measured after 4 hrs; type: ADME, organism-based, Neoplasm, HCT-116; parameters: dose 50 mg/kg, route oral; conditions: in vivo
# Procedure, shortened: as §1
smiles,measurement,setting,value
O=C(NO)c1cnc(N2C[C@@H]3CN(S(=O)(=O)c4ccc5ccccc5c4)C[C@@H]3C2)nc1,GI50,U-937,480 nM
same,IC50,Histone deacetylase,64 nM
same,GI50,HuT78,300 nM
same,GI50,HCT-116 [1],740 nM
same,GI50,HeLa,1130 nM
O=C(NO)c1cnc(N2C[C@H]3CN(Cc4ccc(Cl)cc4)C[C@H]3C2)nc1,GI50,U-937,230 nM
same,IC50,Histone deacetylase,42 nM
same,GI50,HuT78,190 nM
same,GI50,HCT-116 [1],490 nM
same,GI50,HeLa,690 nM
COc1ccc(CN2C[C@@H]3CN(c4ncc(C(=O)NO)cn4)C[C@@H]3C2)cc1,GI50,U-937,550 nM
same,IC50,Histone deacetylase,95 nM
same,GI50,HuT78,290 nM
same,GI50,HCT-116 [1],900 nM
same,GI50,HeLa,950 nM
O=C(NO)c1cnc(N2C[C@H]3CN(Cc4ccc5ccccc5c4)C[C@H]3C2)nc1,Drug uptake,Spleen [2],1260 nmol/kg
same,Cmax,[3],218 ng/mL
same,pIC50,Cytochrome P450 2D6,5.00
same,Papp B→A,[4],9.4 ×10⁻⁶ cm/s
same,concentration at 1 h,[5],14 nM
same,fold change (FC),Mus musculus [6],2
same,Drug uptake,[7],215 nmol/kg
same,inhibition (INH),Cytochrome P450 1A2,Not Active
same,GI50,U-937,72 nM
same,fold change (FC),Mus musculus [8],2
same,inhibition (INH),Cytochrome P450 3A4,Not Active
same,inhibition (INH),Cytochrome P450 2C19,Not Active
same,Drug uptake,[9],80 nmol/kg
same,Papp,[10],0.5 ×10⁻⁶ cm/s
same,Cmax,[11],31 ng/mL
same,Drug uptake,Spleen [12],620 nmol/kg
same,"remaining at 0.5 h, 10 µM",[13],72%
same,pIC50,[14],5.39
same,IC50,Histone deacetylase,13 nM
same,"remaining at 0.5 h, 10 µM",[15],45%
same,T/C,HCT-116 [16],80%
same,GI50,HuT78,79 nM
same,inhibition (INH),Cytochrome P450 2A6,Not Active
same,Drug uptake,Spleen [17],500 nmol/kg
same,bioavailability,[18],15%
same,concentration at 4 h,[19],25 nM
same,Activity,HCT-116 [20],28%
same,inhibition (INH),Cytochrome P450 2C8,Not Active
same,GI50,HCT-116 [1],120 nM
same,GI50,HeLa,260 nM
same,Drug uptake,[21],154 nmol/kg
